Assay results pooled from the literature.
Protocols differ between the studies behind these lines.
Target: Dual specificity protein kinase CLK3 (CLK3, Homo sapiens, UniProt P49761)

Oc1cccc(-c2nc(N3CCOCC3)c3oc4ncccc4c3n2)c1
remaining signal (cell-free assay; 0.5 µM): 93.1%

CCS(=O)(=O)c1cc2cc(C[C@](O)(CC(C)(C)c3ccc(F)cc3C(N)=O)C(F)(F)F)[nH]c2cn1
remaining binding (cell-free assay, competition with immobilised ligand; 1 µM): 100%

COc1cc(Cl)c(C(=O)N[C@@H](CN[C@H]2CC[C@@H](N)CC2)Cc2ccc(C#N)cc2)cc1-c1ccc(CN[C@H](C)c2ccc(C)cc2)o1
remaining activity (enzyme activity, inhibitor; 1 µM): 99%

Nc1cnc(N2CCc3cc(S(=O)(=O)Nc4c(F)cc(Cl)cc4F)cc(N4CCCC4=O)c32)nc1
remaining binding (cell-free assay, competition with immobilised ligand; 1 µM): 74%

Cn1c2c(c3ccc(Cl)c(Cl)c31)C(C#N)C1(CCCC1)NC2=O (stereo not shown)
ΔTm (thermal stability, DSF; 10 µM): 0.3 °C

Cc1ccc(Nc2nccc(N(C)c3ccc4c(C)n(C)nc4c3)n2)cc1S(N)(=O)=O
inhibition (enzyme activity, inhibitor; 0.3 µM): 2%

Cn1c2c(c3ccc(Cl)c(Cl)c31)C(C#N)C1(CCNCC1)NC2=O (racemic)
ΔTm (thermal stability, DSF; 10 µM): 2.2 °C

C[C@@]1(Cc2ccc(C#N)cc2)C(=O)N(c2cc(Cl)cc(Cl)c2)c2ncc(C(=O)NC3(c4nc(C5CCC5)no4)CC3)n21
remaining binding (cell-free assay, competition with immobilised ligand; 1 µM): 100%

Cn1c2c(c3ccc(Cl)c(Cl)c31)C(C#N)C1(CCOCC1)NC2=O (stereo not shown)
ΔTm (thermal stability, DSF; 10 µM): 0.1 °C

Cc1ccc(C(=O)Nc2ccc(CN3CCN(C)CC3)c(C(F)(F)F)c2)cc1C#Cc1cnc2cccnn12
remaining activity (enzyme activity, inhibitor; 23.5 nM): 77%

CNC(=O)c1cc(Oc2ccc(NC(=O)Nc3ccc(Cl)c(C(F)(F)F)c3)cc2)ccn1
inhibition (enzyme activity, inhibitor; 0.3 µM): -1%

COc1cc(Nc2c(C#N)cnc3cc(OCCCN4CCN(C)CC4)c(OC)cc23)c(Cl)cc1Cl
remaining signal (cell-free assay; 0.5 µM): 94.9%

O=C(Nc1cnn(-c2csc(C(=O)NC3COC3)c2)c1)Nc1c(F)cccc1Cl
remaining activity (enzyme activity, inhibitor; 5 µM): 93.5%

CN1CCN(c2cnc3c(C4CCN(C(=O)c5ccc(OC(F)(F)F)cc5N)CC4)ncnc3c2)CC1
remaining binding (cell-free assay, competition with immobilised ligand; 1 µM): 100%

O=C1Nc2ccc(Cl)cc2C1=Cc1cc(Cl)c(O)c(Cl)c1
remaining signal (cell-free assay; 0.5 µM): 90.9%

Cc1nccc(COC(=O)N2C[C@@H]3[C@@H](CNC(=O)c4ccc5[nH]nnc5c4)[C@@H]3C2)n1
remaining binding (cell-free assay, competition with immobilised ligand; 1 µM): 90%

CCN(CC)CCNC(=O)c1c(C)[nH]c(/C=C2\C(=O)Nc3ccc(F)cc32)c1C
inhibition (enzyme activity, inhibitor; 10 µM): 23%

Cn1c2c(c3ccc(Cl)c(Cl)c31)C(C#N)C1(CCCCC1)NC2=O (racemic)
ΔTm (thermal stability, DSF; 10 µM): 0.4 °C

CN1CC(Oc2cnc(C#N)cc2-c2ccn3nc(NC(=O)C4CC4)cc3c2)C1
inhibition (enzyme activity, inhibitor; 1 µM): -5%

Cn1c2c(Cl)c(Cl)ccc2c2cc(N)[nH]c(=O)c21
ΔTm (thermal stability, DSF; 10 µM): 0.6 °C

CCN(CC)c1ccc(C2=NNC(=O)CC2C)cc1[N+](=O)[O-] (stereo not shown)
remaining activity (enzyme activity, inhibitor; 10 µM): 85%

COc1cc2c(Nc3ccc(Br)cc3F)ncnc2cc1OCC1CCN(C)CC1
remaining signal (cell-free assay; 0.5 µM): 100%

CC(C)(C)c1nc2c(s1)c1nc(N)ncc1c1ccc(NS(=O)(=O)c3c(F)cccc3F)c(F)c12
remaining activity (enzyme activity, inhibitor, radiometric; 1 µM): 82%

COc1cc2ncnc(Nc3ccc(Oc4ccccc4)c(C)c3C)c2cc1OC
inhibition (enzyme activity, inhibitor; 1 µM): -3%

C[C@H](NC(=O)c1cnc2n1[C@](C)(Cc1ccc(C#N)cc1)C(=O)N2c1cc(Cl)c(F)c(Cl)c1)C(=O)NC1(c2ccccn2)CC1
remaining binding (cell-free assay, competition with immobilised ligand; 1 µM): 96%

CCOc1cc(-c2nncn2C)ccc1Nc1ncc2cc(C)nc(NCC(C)(C)C)c2n1
inhibition (enzyme activity, inhibitor, FRET; 1 µM): < 15%

C[S+]([O-])c1ccc(-c2nc(-c3ccncc3)c(-c3ccc(F)cc3)[nH]2)cc1 (stereo not shown)
remaining signal (cell-free assay; 0.5 µM): 99.1%

CN(C)C(=O)Cn1cc(-c2nc([C@@](C)(c3ccc(-c4cnc(N)nc4)cc3)C3CC3)no2)cn1
remaining binding (cell-free assay, competition with immobilised ligand; 1 µM): 100%

CCCOc1ccc(OC)c(F)c1C(=O)c1ccc(C(=O)N[C@@H]2CNC[C@H]2NC(=O)c2ccc3[nH]ncc3c2)cc1
remaining activity (enzyme activity, inhibitor; 10 µM): 105%

CC(=O)C1=C(C)N(c2cccc(C(F)(F)F)c2)C(=O)N[C@@H]1c1ccc(C#N)nc1
remaining binding (cell-free assay, competition with immobilised ligand; 1 µM): 100%

CCCS(=O)(=O)Nc1ccc(F)c(C(=O)c2c[nH]c3ncc(-c4ccc(Cl)cc4)cc23)c1F
inhibition (enzyme activity, inhibitor; 1 µM): < 10%
